Measured values: ChEMBL document CHEMBL1151817, “Steroids from an Australian sponge Psammoclema sp” (J Nat Prod, 2009)
Active and inactive are the calls of the source. The rule behind the calls is not given here.

How the values were obtained:
[1] = (§1) Inhibition of dynamin 1 GTPase activity in sheep brain peripheral membrane by microplate spectrophotometry; assay type: cell membranes, Ovis aries
Summary of the method: (§2)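 Sheep brain dynamin I, affinity-purified on GST-Amph2-SH3, used at 20 nM. Sample preincubated 12 min at 37 °C with 0.3 mM GTP in Tris pH 7.5 buffer containing Mg2+, Tween 80 and protease inhibitors. Enzyme then added; 30 min at 37 °C with shaking; phosphatidylserine liposome stimulation. Stopped with EDTA; malachite green phosphate readout at 650 nm against phosphate standard curve.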

HT-29 = assay: Cytotoxicity against human HT-29 cells after 72 hrs by MTT assay; assay type: functional; settings: HT-29, 72 h
Summary of the method: (§3)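 ATCC lines grown in DMEM with 10% FBS, glutamine, antibiotics, 37 °C, 5% CO2; 2000–3000 cells/well plated, compound added 24 h later during log growth. Eight concentrations, 0.25–50 μM (from 20 mM DMSO stock), 72 h exposure; MTT absorbance at 540 nm. GI50 = concentration giving 50% growth inhibition versus untreated cells; duplicate wells, two separate experiments.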

A2780 = assay: Cytotoxicity against human A2780 cells after 72 hrs by MTT assay; assay type: functional; settings: A2780, 72 h; summary of the method: as §3
DU-145 = assay: Cytotoxicity against human DU145 cells after 72 hrs by MTT assay; assay type: functional; settings: DU-145, 72 h; summary of the method: as §3
MCF7 = assay: Cytotoxicity against human MCF7 cells after 72 hrs by MTT assay; assay type: functional; settings: MCF7, 72 h; summary of the method: as §3
Ovis aries = species on record: Ovis aries; assay: as §1; assay type: cell membranes; summary of the method: as §2

SMILES	IC50 [1]	GI50 (HT-29)	GI50 (A2780)	GI50 (DU-145)	GI50 (MCF7)	Activity (Ovis aries)
C=C(C)C(CC)CCC(C)C1C(O)CC2C3CCC4CC(O)CCC4(C)C3CC(O)C21C (stereo not given)	> 300 µM	7.1 µM	11 µM	13 µM	10 µM	
C=C(CCC(C)C1C(O)CC2C3CCC4CC(O)CCC4(C)C3CC(O)C21C)C(C)C (stereo not given)		18 µM	19 µM	27 µM	18 µM	inactive
CC(C)C(C)/C=C/C(C)C1C(O)CC2C3CCC4CC(O)CCC4(C)C3CC(O)C21C (stereo not given)		7 µM	10 µM	27 µM	17 µM	inactive
CC(C)CCCC(C)C1C(O)CC2C3CCC4CC(O)CCC4(C)C3CC(O)C21C (stereo not given)		5 µM	5.4 µM	6.7 µM	5.5 µM	inactive
